According to ChEMBL document CHEMBL3352593, “Tumor xenograft uptake of a pyrrole-imidazole (Py-Im) polyamide varies as a function of cell line grafted” (J Med Chem, 2014):

Tests used:
Tumour [1] = experiment: Drug level in tumor of human LNCAP cells xenografted NSG mouse at 20 nmol, ip after 24 hrs by liquid scintillation counting method; type: ADME, organism-based, Neoplasm; details: in vivo
Procedure, shortened: (§1)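 Male NSG mice obtained at 8 weeks of age. Tumours engrafted subcutaneously with 2.5 M cells (viability ≥95% by trypan blue) in medium or 1:1 Matrigel; naive animals had no graft. Mice received 20 nmol C-14 polyamide per animal intraperitoneally. Tissues harvested 24 h later, solubilized, decolorized, and counted by liquid scintillation. Values are quench-corrected and normalized to organ weight; each tissue was analysed individually.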

Liver [2] = experiment: Drug level in liver of human LNCAP cells xenografted NSG mouse at 20 nmol, ip after 24 hrs by liquid scintillation counting method; type: ADME, organism-based; details: in vivo; procedure, shortened: as §1
Tumour [3] = experiment: Drug level in tumor of human A549 cells xenografted NSG mouse at 20 nmol, ip after 24 hrs by liquid scintillation counting method; type: ADME, organism-based, Neoplasm; details: in vivo; procedure, shortened: as §1
Kidney [4] = experiment: Drug level in kidney of human A549 cells xenografted NSG mouse at 20 nmol, ip after 24 hrs by liquid scintillation counting method; type: ADME, organism-based; details: in vivo; procedure, shortened: as §1
Lung [5] = experiment: Drug level in lung of human A549 cells xenografted NSG mouse at 20 nmol, ip after 24 hrs by liquid scintillation counting method; type: ADME, organism-based; details: in vivo; procedure, shortened: as §1
Tumour [6] = experiment: Drug level in tumor of human U251 cells xenografted NSG mouse at 20 nmol, ip after 24 hrs by liquid scintillation counting method; type: ADME, organism-based, Neoplasm, U-251; details: in vivo; procedure, shortened: as §1
Kidney [7] = experiment: Drug level in kidney of naive NSG mouse at 20 nmol, ip after 24 hrs by liquid scintillation counting method; type: ADME, organism-based; details: in vivo; procedure, shortened: as §1
Kidney [8] = experiment: Drug level in kidney of human A549 cells and human LNCAP cells xenografted NSG mouse at 20 nmol, ip after 24 hrs by liquid scintillation counting method; type: ADME, organism-based; details: in vivo; procedure, shortened: as §1
Lung [9] = experiment: Drug level in lung of human LNCAP cells xenografted NSG mouse at 20 nmol, ip after 24 hrs by liquid scintillation counting method; type: ADME, organism-based; details: in vivo; procedure, shortened: as §1
Lung [10] = experiment: Drug level in lung of human U251 cells xenografted NSG mouse at 20 nmol, ip after 24 hrs by liquid scintillation counting method; type: ADME, organism-based, U-251; details: in vivo; procedure, shortened: as §1
Liver [11] = experiment: Drug level in liver of human U251 cells xenografted NSG mouse at 20 nmol, ip after 24 hrs by liquid scintillation counting method; type: ADME, organism-based, U-251; details: in vivo; procedure, shortened: as §1
Liver [12] = experiment: Drug level in liver of human A549 cells xenografted NSG mouse at 20 nmol, ip after 24 hrs by liquid scintillation counting method; type: ADME, organism-based; details: in vivo; procedure, shortened: as §1
Liver [13] = experiment: Drug level in liver of human A549 cells and human LNCAP cells xenografted NSG mouse at 20 nmol, ip after 24 hrs by liquid scintillation counting method; type: ADME, organism-based; details: in vivo; procedure, shortened: as §1
Tumour [14] = experiment: Drug level in tumor of matrigel-negative human A549 cells xenografted NSG mouse at 20 nmol, ip measured 3 to 4 weeks past engraftment by liquid scintillation counting method; type: ADME, organism-based, Neoplasm; details: in vivo; procedure, shortened: as §1
Tumour [15] = experiment: Drug level in tumor of matrigel-positive human A549 cells xenografted NSG mouse at 20 nmol, ip measured 3 to 4 weeks past engraftment by liquid scintillation counting method; type: ADME, organism-based, Neoplasm; details: in vivo; procedure, shortened: as §1
Tumour [16] = experiment: Drug level in tumor of matrigel-negative human A549 cells xenografted NSG mouse at 20 nmol, ip measured 5 weeks past engraftment by liquid scintillation counting method; type: ADME, organism-based, Neoplasm; details: in vivo, 840 h; procedure, shortened: as §1
Tumour [17] = experiment: Drug level in tumor of matrigel-positive human A549 cells xenografted NSG mouse at 20 nmol, ip measured 5 weeks past engraftment by liquid scintillation counting method; type: ADME, organism-based, Neoplasm; details: in vivo, 840 h; procedure, shortened: as §1
Kidney [18] = experiment: Drug level in balb/c mouse kidney at 15 nmol, ip after 24 hrs by liquid scintillation counting method; type: ADME, organism-based; details: in vivo
Procedure, shortened: (§2)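 Male balb/c mice given C-14-labelled polyamide (quantitated by scintillation counting before dosing) as a single 15 nmol intraperitoneal dose per animal. Organs collected 24 h later and solubilized at +65 °C for at least 12 h, then decolorized with H2O2. C-14 counted by liquid scintillation, quench-corrected and normalized to organ weight. N = 5, mean with standard deviation.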

Liver [19] = experiment: Drug level in balb/c mouse liver at 15 nmol, ip after 24 hrs by liquid scintillation counting method; type: ADME, organism-based; details: in vivo; procedure, shortened: as §2
Bone marrow = experiment: Drug level in balb/c mouse bone marrow at 15 nmol, ip after 24 hrs by liquid scintillation counting method; type: ADME, organism-based; details: in vivo; procedure, shortened: as §2
Spleen = experiment: Drug level in balb/c mouse spleen at 15 nmol, ip after 24 hrs by liquid scintillation counting method; type: ADME, organism-based; details: in vivo; procedure, shortened: as §2
Pancreas = experiment: Drug level in balb/c mouse pancreas at 15 nmol, ip after 24 hrs by liquid scintillation counting method; type: ADME, organism-based; details: in vivo; procedure, shortened: as §2
Brain = experiment: Drug level in balb/c mouse brain at 15 nmol, ip after 24 hrs by liquid scintillation counting method; type: ADME, organism-based; details: in vivo; procedure, shortened: as §2
Liver [20] = experiment: Drug level in liver of matrigel-negative human A549 cells xenografted NSG mouse at 20 nmol, ip measured 5 weeks past engraftment by liquid scintillation counting method; type: ADME, organism-based; details: in vivo, 840 h, in the assay text read “matrigel-positive” for “matrigel-negative”; procedure, shortened: as §1
Liver [21] = experiment: Drug level in liver of matrigel-positive human A549 cells xenografted NSG mouse at 20 nmol, ip measured 5 weeks past engraftment by liquid scintillation counting method; type: ADME, organism-based; details: in vivo, 840 h, in the assay text read “matrigel-negative” for “matrigel-positive”; procedure, shortened: as §1

With `CC(=O)N[C@H](CCNC(=O)c1cc(NC(=O)c2cc(NC(=O)c3cc(NC(=O)c4nccn4C)cn3C)cn2C)cn1C)C(=O)Nc1cnc(C(=O)Nc2cc(C(=O)Nc3cc(C(=O)Nc4cc(C(=O)NCCCN(C)CCCN[14C](=O)c5cccc([14C](=O)O)c5)n(C)c4)n(C)c3)n(C)c2)n1C` the Drug uptake (Tumour [1]) was 1.5 mg/kg, the Drug uptake (Liver [2]) was 1.04 mg/kg and the Drug uptake (Tumour [3]) was 0.23 mg/kg. For the same compound, the Drug uptake (Kidney [4]) was 0.27 mg/kg, the Drug uptake (Lung [5]) was 0.15 mg/kg and the Drug uptake (Tumour [6]) was 0.65 mg/kg. The Drug uptake (Kidney [7]) was 0.23 mg/kg, the Drug uptake (Kidney [8]) was 0.27 mg/kg and the Drug uptake (Lung [9]) was 0.12 mg/kg. For the same compound, the Drug uptake (Lung [10]) was 0.12 mg/kg, the Drug uptake (Liver [11]) was 0.57 mg/kg and the Drug uptake (Liver [12]) was 0.57 mg/kg. The Drug uptake (Liver [13]) was 1.04 mg/kg, the Drug uptake (Tumour [14]) was 0.23 mg/kg and the Drug uptake (Tumour [15]) was 0.23 mg/kg. For the same compound, the Drug uptake (Tumour [16]) was 0.25 mg/kg, the Drug uptake (Tumour [17]) was 0.59 mg/kg and the Drug uptake (Kidney [18]) was 0.22 mg/kg. For the same compound, the Drug uptake (Liver [19]) was 0.49 mg/kg, the Drug uptake (Bone marrow) was 0.24 mg/kg and the Drug uptake (Spleen) was 0.32 mg/kg. For the same compound, the Drug uptake (Pancreas) was 0.15 mg/kg, the Drug uptake (Brain) was “Not Active” and the Drug uptake (Liver [20]) was 0.65 mg/kg. The Drug uptake (Liver [21]) was 0.55 mg/kg.
